{"data": "Measurements collected from several papers", "cell line": "OVCAR-3", "read-out": "cell growth or viability", "note": "Lines come from different studies, so protocols differ."}
{"Compound": "COc1ccc(C(=O)/C=C/c2cccc(Cl)c2Cl)cc1S(N)(=O)=O", "method": "SRB", "tested at": "10 µM", "endpoint": "inhibition", "value": "156%"}
{"Compound": "COc1cc(OC)c(/C=C/S(=O)(=O)Nc2ccc(OC)c(N)c2)c(OC)c1", "method": "trypan blue", "time": "96 h", "endpoint": "IC50", "value": "0.004 µM"}
{"Compound": "CC(C)c1cc(-c2n[nH]c(=O)n2-c2ccc3c(ccn3C)c2)c(O)cc1O", "method": "imaging", "time": "24 h", "endpoint": "IC50", "value": "0.279 µM"}
{"Compound": "COc1ccc(-c2ccc(-c3ccc(C(=N)N)nc3)s2)cc1", "method": "SRB", "endpoint": "GI50", "value": "1.82 µM"}
{"Compound": "COc1ccc(C(=O)/C=C/c2ccccc2Cl)cc1S(N)(=O)=O", "method": "SRB", "tested at": "10 µM", "endpoint": "inhibition", "value": "9%"}
{"Compound": "Cc1ccc(C)c(COc2cc(NC(=O)c3ccc4c(c3)OCO4)ccc2N(C)S(C)(=O)=O)c1", "method": "SRB", "time": "48 h", "endpoint": "GI50", "value": "0.0396 µM"}
{"Compound": "COc1ccc(C(=O)/C=C/c2cccnc2)cc1S(N)(=O)=O", "method": "SRB", "time": "48 h", "endpoint": "GI50", "value": "10.2 µM"}
{"Compound": "COc1cccc(Oc2ccccc2NC(=O)CNC(=O)c2cccc3ccccc23)c1", "method": "SRB", "time": "48 h", "endpoint": "GI50", "value": "0.1 µM"}
{"Compound": "COc1ccc(-c2ccc(-c3ccc(C(=N)N)nc3)s2)cc1Cl", "method": "SRB", "endpoint": "GI50", "value": "1.83 µM"}
{"Compound": "CC/C(=C(\\c1ccccc1)c1ccc(OCCN(C)C)cc1)c1ccccc1", "method": "ATP luminescence", "time": "72 h", "endpoint": "EC90", "value": "42.9 µM"}
{"Compound": "Cc1cc(C)n(C(=S)[S][Au][PH](CCCCCC[PH]([Au][S]C(=S)n2nc(C)cc2C)(c2ccccc2)c2ccccc2)(c2ccccc2)c2ccccc2)n1", "endpoint": "GI50", "value": "0.648 µM"}
{"Compound": "C[C@H]1O[C@@H](n2cc(F)c(=O)[nH]c2=O)[C@H](O)[C@@H]1O", "method": "CCK-8", "time": "48 h", "endpoint": "IC50", "value": "> 50 µM"}
{"Compound": "O=C1CCC2(Oc3cccc4cccc(c34)O2)c2c(O)ccc(O)c21", "method": "resazurin", "time": "72 h", "endpoint": "IC50", "value": "> 25 µM"}
{"Compound": "C[C@]12CC[C@@H]3c4ccc(O)cc4CC[C@H]3[C@@H]1CC[C@@H]2O", "method": "ATP luminescence", "time": "72 h", "endpoint": "EC50", "value": "27.6 µM"}
{"Compound": "CC(C)C(=O)Nc1ccc([N+](=O)[O-])c(C(F)(F)F)c1", "method": "CCK-8", "time": "48 h", "endpoint": "IC50", "value": "34.1 µM"}
{"Compound": "CSc1ccc(/C=C2\\C=C(CC(=O)NS(=O)(=O)C(F)(F)F)c3cc(F)ccc32)cc1", "method": "WST-1", "time": "48 h", "endpoint": "EC50", "value": "~160 µM"}
